The record followed here is ChEMBL document CHEMBL1821605, “4-Quinazolinyloxy-diaryl ureas as novel BRAFV600E inhibitors” (Bioorg Med Chem Lett, 2011).

Calls of active or inactive are those of the source. The rule behind the calls is not given here.

The Kd is the free concentration of one partner at which half of the binding sites on the other are occupied at equilibrium, for simple one-to-one binding. What is called AUC is the area under the concentration-time curve, a measure of exposure. A word on the bioavailability: it is the share of a dose that reaches the circulation, judged against a reference dose that is usually intravenous. Usually IC50 stands for the concentration that gives 50% inhibition. Read a low IC50 as inhibition by little substance.

One data set deals with T1, Serine/threonine-protein kinase B-raf (Homo sapiens, UniProt P15056, V600E). Kind of data set: Binding affinity to BRAF V600E mutant.
T1 sequence (P15056 2-766 V600E limits assumed): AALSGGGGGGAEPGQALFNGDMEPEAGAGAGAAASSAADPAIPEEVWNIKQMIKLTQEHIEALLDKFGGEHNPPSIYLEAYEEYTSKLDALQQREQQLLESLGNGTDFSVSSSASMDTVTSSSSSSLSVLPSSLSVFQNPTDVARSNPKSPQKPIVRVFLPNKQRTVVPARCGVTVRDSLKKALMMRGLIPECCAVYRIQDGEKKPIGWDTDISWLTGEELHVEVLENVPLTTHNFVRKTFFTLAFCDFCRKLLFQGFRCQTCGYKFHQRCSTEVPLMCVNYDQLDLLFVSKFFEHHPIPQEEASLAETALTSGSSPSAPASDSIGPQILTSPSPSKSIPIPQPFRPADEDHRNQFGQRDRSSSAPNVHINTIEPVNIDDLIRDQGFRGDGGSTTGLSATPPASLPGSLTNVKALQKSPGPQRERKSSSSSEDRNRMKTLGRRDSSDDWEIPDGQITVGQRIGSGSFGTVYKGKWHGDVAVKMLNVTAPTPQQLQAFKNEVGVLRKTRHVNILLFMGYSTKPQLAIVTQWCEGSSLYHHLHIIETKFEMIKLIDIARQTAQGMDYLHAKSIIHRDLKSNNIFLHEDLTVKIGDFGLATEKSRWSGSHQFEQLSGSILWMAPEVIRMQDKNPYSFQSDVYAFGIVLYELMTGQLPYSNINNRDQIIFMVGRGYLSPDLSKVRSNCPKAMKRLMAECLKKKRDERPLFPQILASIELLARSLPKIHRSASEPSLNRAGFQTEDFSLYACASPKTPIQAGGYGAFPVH
Conditions: not given
Consider `COc1cc2ncnc(Oc3cccc(NC(=O)Nc4cc(C(C)(C)C)on4)c3)c2cc1O`, for which the equilibrium dissociation constant (Kd) was found to be 46 nM.
Take `COCCOc1cc2c(Oc3cccc(NC(=O)Nc4cc(C(C)(C)C)on4)c3)ncnc2cc1OC`: binding was characterised by a dissociation constant (Kd) of 48 nM.
For the compound `COCCOc1cc2ncnc(Oc3cccc(NC(=O)Nc4cc(C(C)(C)C)on4)c3)c2cc1OC`, the dissociation constant (Kd) is 57 nM.
With `COc1cc2ncnc(Oc3cc(NC(=O)Nc4cc(C(C)(C)C)on4)ccc3F)c2cc1OC`, the affinity, expressed as Kd, was 72 nM.
`COc1cc2ncnc(Oc3cccc(NC(=O)Nc4cc(C(C)(C)C)on4)c3)c2cc1OCCCN1CCOCC1` showed a dissociation constant Kd of 29 nM.
For the compound `COc1cc2c(Oc3cccc(NC(=O)Nc4cc(C(C)(C)C)on4)c3)ncnc2cc1OCCN1CCOCC1`, the affinity, expressed as Kd, was 34 nM.
`CCOc1cc2c(Oc3cccc(NC(=O)Nc4cc(C(C)(C)C)on4)c3)ncnc2cc1OC` displayed a Kd of 67 nM.
For the compound `COc1cc2ncnc(Oc3ccc(F)c(NC(=O)Nc4cc(C(C)(C)C)on4)c3)c2cc1OC`, the Kd came out at 56 nM.
Same read-out and setting: next, `COc1cc2c(Oc3cccc(NC(=O)Nc4cc(C(C)(C)C)on4)c3)ncnc2cc1O`: 57 nM.

The subject of another data set is Mus musculus. Kind of data set: Inhibition of BRAF V600E mutant-dependent MEK phosphorylation in Colo205 cells xenografted in nude mouse at 100 mg/kg, po bid for 5 days measured at 10 hrs post-dose. The settings on record: COLO 205. It is filed as functional. Put shortly: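 Colo-205 xenograft mice were dosed orally at 100 mg/kg bid. On day 5 of dosing, tumor tissue was collected 10 h post-dose and phosphorylated MEK levels were measured against vehicle.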
`COc1cc2ncnc(Oc3cccc(NC(=O)Nc4cc(C(C)(C)C)on4)c3)c2cc1OC.Cl` displayed an inhibition in vivo at 100 mg/kg of at least 50%.
Still for that read-out and setting: next, `COc1cc2c(Oc3cccc(NC(=O)Nc4cc(C(C)(C)C)on4)c3)ncnc2cc1OCCN1CCOCC1`: 70%.

Tested on in the next data set: not listed separately
Kind of data set: AUC in mouse plasma at 30 mg/kg, po. It is filed as ADME, organism-based. Also on record: dose 30 mg/kg, route oral.
Conditions: not given
The procedure, abridged: (§1)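 Compound given orally to mice at the stated dose. Plasma exposure reported as AUC in μM × h.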
`COc1cc2ncnc(Oc3cccc(NC(=O)Nc4cc(C(C)(C)C)on4)c3)c2cc1OC.Cl` displayed an AUC of 12.5 µM·h.

A further data set has as its system COLO 205. Kind of data set: Antitumor activity against human COLO205 cells xenografted in nude mouse assessed as tumor regression at 100 mg/kg, po bid upto 15 days. It counts as functional.
Conditions: not given
The procedure, abridged:
(§2)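 Mice bearing Colo-205 tumors were dosed orally bid at 30, 55 or 100 mg/kg and compared with a vehicle control group. Tumor growth was followed over the dosing period, […]. Outcomes recorded were stasis, regrowth, incidence of regressions and % growth inhibition. Significance was tested against vehicle.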
Background: A xenograft is tissue or cells of one species grown in another, often human tumour cells in immunodeficient mice.
`COc1cc2ncnc(Oc3cccc(NC(=O)Nc4cc(C(C)(C)C)on4)c3)c2cc1OC.Cl`: the Activity was 55%.

In another data set the test system is Mus musculus. Kind of data set: Toxicity in nude mouse xenografted with human COLO205 cells assessed as body weight loss at 10 to 100 mg/kg, po bid upto 15 days. It counts as organism-based, COLO 205. Further details: dose 10-100 mg/kg, route oral. The settings on record: in vivo, 360 h. Put shortly:
(§3)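 Body weight was monitored in Colo-205 xenograft-bearing mice during oral bid dosing, with maximum % loss recorded. Monitoring continued after dosing stopped to assess reversibility.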
As for `COc1cc2c(Oc3cccc(NC(=O)Nc4cc(C(C)(C)C)on4)c3)ncnc2cc1OCCN1CCOCC1`, the Activity entry is on record as “Non-toxic”.

In the next data set the test system is Mus musculus. Kind of data set: Toxicity in nude mouse xenografted with human COLO205 cells assessed as body weight loss at 30 to 100 mg/kg, po bid upto 15 days. It is filed as organism-based, COLO 205. Further details: dose 30-100 mg/kg, route oral. The settings on record: in vivo, 360 h. The procedure, abridged:
as §3
Consider `COc1cc2ncnc(Oc3cccc(NC(=O)Nc4cc(C(C)(C)C)on4)c3)c2cc1OC.Cl`, for which the Activity turned out to be 8%.
Take `COc1cc2c(Oc3cccc(NC(=O)Nc4cc(C(C)(C)C)on4)c3)ncnc2cc1OCCN1CCOCC1`: the Activity entry is reported as “Non-toxic”.

In the next data set the test system is COLO 205. Kind of data set: Antitumor activity against human COLO205 cells xenografted in nude mouse assessed as tumor stasis at 100 mg/kg, po bid upto 15 days. It is filed as functional, organism-based. Further details: dose 100 mg/kg.
Conditions: not given
Put shortly: as §2
On to `COc1cc2ncnc(Oc3cccc(NC(=O)Nc4cc(C(C)(C)C)on4)c3)c2cc1OC`, for which the result was Active.

A further data set relates to Mus musculus. Kind of data set: Inhibition of BRAF V600E mutant-dependent MEK phosphorylation in Colo205 cells xenografted in nude mouse assessed as compound concentration in plasma required for maximum % inhibition. It counts as functional.
Conditions: not given
`COc1cc2ncnc(Oc3cccc(NC(=O)Nc4cc(C(C)(C)C)on4)c3)c2cc1OC.Cl`: the Activity was found to be 2.5 µM.
Consider `COc1cc2c(Oc3cccc(NC(=O)Nc4cc(C(C)(C)C)on4)c3)ncnc2cc1OCCN1CCOCC1`, for which the Activity is 2 µM.

Another data set has as its system COLO 205. Kind of data set: Antitumor activity against human COLO205 cells xenografted in nude mouse assessed as tumor growth inhibition at 100 mg/kg, po bid upto 8 days. The settings on record: COLO 205, 192 h, read-out: TGI. It counts as functional. Put shortly: as §2
As to `COc1cc2c(Oc3cccc(NC(=O)Nc4cc(C(C)(C)C)on4)c3)ncnc2cc1OCCN1CCOCC1`, the inhibition in vivo at 100 mg/kg is 65%.

The subject of another data set is Mus musculus. Kind of data set: Inhibition of BRAF V600E mutant-dependent MEK phosphorylation in Colo205 cells xenografted in nude mouse assessed as compound concentration in tumor required for maximum % inhibition. It counts as functional.
Conditions: not given
With `COc1cc2ncnc(Oc3cccc(NC(=O)Nc4cc(C(C)(C)C)on4)c3)c2cc1OC.Cl`, the Activity came to 24 µM.
Consider `COc1cc2c(Oc3cccc(NC(=O)Nc4cc(C(C)(C)C)on4)c3)ncnc2cc1OCCN1CCOCC1`, for which the Activity was 11 µM.

The test system of the next data set is Mus musculus. Kind of data set: Inhibition of BRAF V600E mutant-dependent MEK phosphorylation in Colo205 cells xenografted in nude mouse at 100 mg/kg, po bid for 5 days measured at 24 hrs post-dose. It counts as functional. The settings on record: COLO 205.
`COc1cc2c(Oc3cccc(NC(=O)Nc4cc(C(C)(C)C)on4)c3)ncnc2cc1OCCN1CCOCC1`: the inhibition in vivo at 100 mg/kg was 50%.
Consider `COc1cc2ncnc(Oc3cccc(NC(=O)Nc4cc(C(C)(C)C)on4)c3)c2cc1OC`, for which the inhibition result is “inactive”.

Tested on in the next data set: not listed separately
Kind of data set: Oral bioavailability in rat. The settings on record: in vivo. It counts as ADME, organism-based. Put shortly: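 Oral bioavailability (%F) was measured in rats, generally dosing the hydrochloride salt; some compounds were given as free base.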
The compound `COc1cc2ncnc(Oc3cccc(NC(=O)Nc4cc(C(C)(C)C)on4)c3)c2cc1OCCCN1CCOCC1.Cl` returned a bioavailability of 20%.
In turn, `COc1cc2ncnc(Oc3cc(NC(=O)Nc4cc(C(C)(C)C)on4)ccc3F)c2cc1OC.Cl` registered a bioavailability of 22%.
The same measure, in the same setting: the value for `CCOc1cc2ncnc(Oc3cccc(NC(=O)Nc4cc(C(C)(C)C)on4)c3)c2cc1OC.Cl` was 16%; that for `COCCOc1cc2c(Oc3cccc(NC(=O)Nc4cc(C(C)(C)C)on4)c3)ncnc2cc1OC.Cl` was 13%.
`COc1cc2ncnc(Nc3cccc(NC(=O)Nc4cc(C(C)(C)C)on4)c3)c2cc1OC.Cl` came in with a bioavailability of 1.9%.
For `COCCOc1cc2ncnc(Oc3cccc(NC(=O)Nc4cc(C(C)(C)C)on4)c3)c2cc1OC.Cl`, the bioavailability came out at 56%.
Consider `CCOc1cc2c(Oc3cccc(NC(=O)Nc4cc(C(C)(C)C)on4)c3)ncnc2cc1OC.Cl`, for which the bioavailability was 30%.
As to `COc1cc2ncnc(Sc3cccc(NC(=O)Nc4cc(C(C)(C)C)on4)c3)c2cc1OC.Cl`, the bioavailability was found to be 24%.
In the case of `COc1cc2ncnc(Nc3ccc(NC(=O)Nc4cc(C(C)(C)C)on4)cc3)c2cc1OC.Cl`, the bioavailability is below 1%.
The compound `COc1cc2ncnc(Oc3cccc(NC(=O)Nc4cc(C(C)(C)C)on4)c3)c2cc1OC.Cl` gave a bioavailability of 49%.
Compound `COc1cc2c(Oc3cccc(NC(=O)Nc4cc(C(C)(C)C)on4)c3)ncnc2cc1OCCN1CCOCC1` returned a bioavailability of 52%.
`COc1cc2c(Oc3cccc(NC(=O)Nc4cc(C(C)(C)C)on4)c3)ncnc2cc1O` gave a bioavailability below 1%.

The target of a further data set is T1, Serine/threonine-protein kinase B-raf. Kind of data set: Inhibition of BRAF V600E mutant-dependent MEK phosphorylation in A375 cells. It is filed as cell-based, A-375.
Conditions: not given
`COc1cc2ncnc(Oc3cccc(NC(=O)Nc4cc(C(C)(C)C)on4)c3)c2cc1O` displayed a 50% inhibitory concentration (IC50) of 86 nM.
Compound `COCCOc1cc2c(Oc3cccc(NC(=O)Nc4cc(C(C)(C)C)on4)c3)ncnc2cc1OC` returned an IC50 of 59 nM.
The compound `COCCOc1cc2ncnc(Oc3cccc(NC(=O)Nc4cc(C(C)(C)C)on4)c3)c2cc1OC` registered a 50% inhibitory concentration (IC50) of 100 nM.
On to `COc1cc2ncnc(Oc3cc(NC(=O)Nc4cc(C(C)(C)C)on4)ccc3F)c2cc1OC`, for which the IC50 came out at 62 nM.
`COc1cc2ncnc(Oc3cccc(NC(=O)Nc4cc(C(C)(C)C)on4)c3)c2cc1OCCCN1CCOCC1` registered an IC50 of 36 nM.
The compound `COc1cc2c(Oc3cccc(NC(=O)Nc4cc(C(C)(C)C)on4)c3)ncnc2cc1OCCN1CCOCC1` returned an IC50 of 165 nM.
On the same count and under the same terms, the value for `CCOc1cc2c(Oc3cccc(NC(=O)Nc4cc(C(C)(C)C)on4)c3)ncnc2cc1OC` was 80 nM; that for `COc1cc2ncnc(Oc3ccc(F)c(NC(=O)Nc4cc(C(C)(C)C)on4)c3)c2cc1OC` was 113 nM; that for `COc1cc2c(Oc3cccc(NC(=O)Nc4cc(C(C)(C)C)on4)c3)ncnc2cc1O` was 110 nM.

Tested on in a further data set: not listed separately
Kind of data set: AUC in mouse plasma at 100 mg/kg, po. It is filed as ADME, organism-based. Also on record: dose 100 mg/kg, route oral.
Conditions: not given
Put shortly: as §1
`COc1cc2c(Oc3cccc(NC(=O)Nc4cc(C(C)(C)C)on4)c3)ncnc2cc1OCCN1CCOCC1` gave an exposure (AUC) of 48 µM·h.

The subject of a further data set is COLO 205. Kind of data set: Antitumor activity against human COLO205 cells xenografted in nude mouse assessed as complete suppression of tumor regrowth at 100 mg/kg, po bid before 15 days. It is filed as functional, organism-based. Also on record: dose 100 mg/kg.
Conditions: not given
The procedure, abridged:
as §2
In the case of `COc1cc2c(Oc3cccc(NC(=O)Nc4cc(C(C)(C)C)on4)c3)ncnc2cc1OCCN1CCOCC1`, the outcome was inactive.
